Measured values as given in ChEMBL document CHEMBL1155362, “Synthesis, characterization and derivatization of some novel types of mono- and bis-imidazolidineiminothiones and imidazolidineiminodithiones with antitumor, antiviral, antibacterial and antifungal activities--part I” (Eur J Med Chem, 2009).
In brackets after ≈: the same amount, converted by molar mass. Activity calls are given as the source filed them. The calls are words filed in the database; no cut-off is given here.

Key:
[1] = system: Bacillus subtilis; test: Antibacterial activity against Bacillus subtilis NCIB 3610 at 5 mg/ml by agar disk diffusion assay; assay type: functional; conditions: Bacillus subtilis, NCIB 3610; read-out: DIZ
[2] = system: Candida albicans; test: Antifungal activity against Candida albicans IMRU 3669 at 5 mg/ml by agar disk diffusion assay; assay type: functional; conditions: Candida albicans, IMRU 3669; read-out: DIZ
Procedure, shortened: (§1)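 Fungi maintained on Czapek's Dox agar; agar well diffusion with 1 cm wells and […] of each concentration (1, 2.5, 5 mg/mL) in DMF; inhibition zone diameter measured.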

[3] = system: Candida albicans; test: Antifungal activity against Candida albicans IMRU 3669 at 1 mg/ml by agar disk diffusion assay; assay type: functional; conditions: read-out: DIZ; procedure, shortened: as §1
[4] = system: Candida albicans; test: Antifungal activity against Candida albicans IMRU 3669 at 2.5 mg/ml by agar disk diffusion assay; assay type: functional; conditions: read-out: DIZ; procedure, shortened: as §1
[5] = system: Aspergillus niger; test: Antifungal activity against Aspergillus niger Ferm-BAM C-21 at 5 mg/ml by agar disk diffusion assay; assay type: functional; conditions: read-out: DIZ; procedure, shortened: as §1
[6] = system: Aspergillus niger; test: Antifungal activity against Aspergillus niger Ferm-BAM C-21 at 2.5 mg/ml by agar disk diffusion assay; assay type: functional; conditions: read-out: DIZ; procedure, shortened: as §1
[7] = system: Aspergillus niger; test: Antifungal activity against Aspergillus niger Ferm-BAM C-21 at 1 mg/ml by agar disk diffusion assay; assay type: functional; conditions: read-out: DIZ; procedure, shortened: as §1
[8] = system: Bacillus subtilis; test: Antimicrobial activity against Bacillus subtilis NCTC 1040 by macrotube dilution assay; assay type: functional
[9] = system: Staphylococcus aureus; test: Antimicrobial activity against Staphylococcus aureus NCTC 7447 by macrotube dilution assay; assay type: functional
[10] = system: Klebsiella pneumoniae; test: Antimicrobial activity against Klebsiella pneumoniae NCIMB 9111 by macrotube dilution assay; assay type: functional
[11] = system: Salmonella typhi; test: Antimicrobial activity against Salmonella typhi NCIMB 9331 by macrotube dilution assay; assay type: functional, Salmonella enterica subsp. enterica serovar Typhi; conditions: Salmonella enterica
[12] = system: Candida albicans; test: Antifungal activity against Candida albicans IMRU 3669 by macrotube dilution assay; assay type: functional
Procedure, shortened: (§2)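 Macrotube twofold dilution per NCCLS/CLSI guidelines for fungi; 2 mg compound in 2.0 mL DMF, serially diluted across 14 tubes of Czapek's Dox medium, with a control tube; inoculum added to halve the concentration; 30 °C for 72 h; MIC is the lowest concentration without visible growth.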

[13] = system: Aspergillus niger; test: Antifungal activity against Aspergillus niger Ferm-BAM C-21 by macrotube dilution assay; assay type: functional; procedure, shortened: as §2
[14] = Antitumor activity against mouse EAC cells assessed as inhibition of cell viability at 100 ug/ml after 2 hrs by trypan blue exclusion assay; assay type: functional; conditions: Ehrlich
Procedure, shortened: (§3)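 EAC cells aspirated from ascitic fluid of inoculated mice and diluted in saline; 0.1 mL cell suspension, 0.8 mL RPMI 1640 and 0.1 mL compound (25, 50 or 100) incubated 2 h at 37 °C; non-viable cells counted by trypan blue exclusion; % non-viable = dead/total × 100.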

[15] = Antitumor activity against mouse EAC cells assessed as inhibition of cell viability at 50 ug/ml after 2 hrs by trypan blue exclusion assay; assay type: functional; conditions: Ehrlich; procedure, shortened: as §3
[16] = Antitumor activity against mouse EAC cells assessed as inhibition of cell viability at 25 ug/ml after 2 hrs by trypan blue exclusion assay; assay type: functional; conditions: Ehrlich; procedure, shortened: as §3
[17] = system: U-251; test: Cytotoxicity against human U251 cells assessed as surviving fraction after 48 hrs by SRB assay; assay type: functional, cell-based; conditions: Homo sapiens, U-251, 48 h; read-out: IC50
Procedure, shortened: (§4)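 Cells seeded at 10⁴ cells/well and left 24 h to attach, then exposed to […] in triplicate wells per dose. Incubation 48 h, 37 °C, 5% CO₂. Cells fixed and stained with sulforhodamine B, excess dye removed with acetic acid, bound dye taken up in Tris EDTA and read on an ELISA reader. Surviving fraction plotted against concentration.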

[18] = system: HepG2; test: Cytotoxicity against human HepG2 cells assessed as surviving fraction after 48 hrs by SRB assay; assay type: functional, cell-based; conditions: hepg2; procedure, shortened: as §4
[19] = system: MCF7; test: Cytotoxicity against human MCF7 cells assessed as surviving fraction after 48 hrs by SRB assay; assay type: functional, cell-based; conditions: Homo sapiens, MCF7, 48 h; read-out: IC50; procedure, shortened: as §4
[20] = system: HeLa; test: Cytotoxicity against human HeLa cells assessed as surviving fraction after 48 hrs by SRB assay; assay type: functional, cell-based; conditions: Homo sapiens, HeLa, 48 h; read-out: IC50; procedure, shortened: as §4
[21] = system: HCT-116; test: Cytotoxicity against human HCT116 cells assessed as surviving fraction after 48 hrs by SRB assay; assay type: functional, cell-based; conditions: Homo sapiens, HCT-116, 48 h; read-out: IC50; procedure, shortened: as §4
[22] = system: U-251; test: Cytotoxicity against human U251 cells assessed as reduction in surviving fraction at 1 ug/ml after 48 hrs by SRB assay; assay type: functional, cell-based; procedure, shortened: as §4
[23] = system: U-251; test: Cytotoxicity against human U251 cells assessed as reduction in surviving fraction at 2.5 ug/ml after 48 hrs by SRB assay; assay type: functional, cell-based; procedure, shortened: as §4
[24] = system: U-251; test: Cytotoxicity against human U251 cells assessed as reduction in surviving fraction at 5.0 ug/ml after 48 hrs by SRB assay; assay type: functional, cell-based; procedure, shortened: as §4
[25] = system: U-251; test: Cytotoxicity against human U251 cells assessed as reduction in surviving fraction at 10.0 ug/ml after 48 hrs by SRB assay; assay type: functional, cell-based; procedure, shortened: as §4
[26] = system: MCF7; test: Cytotoxicity against human MCF7 cells assessed as reduction in surviving fraction at 1 ug/ml after 48 hrs by SRB assay; assay type: functional, cell-based; procedure, shortened: as §4
[27] = system: MCF7; test: Cytotoxicity against human MCF7 cells assessed as reduction in surviving fraction at 2.5 ug/ml after 48 hrs by SRB assay; assay type: functional, cell-based; procedure, shortened: as §4
[28] = system: MCF7; test: Cytotoxicity against human MCF7 cells assessed as reduction in surviving fraction at 5.0 ug/ml after 48 hrs by SRB assay; assay type: functional, cell-based; procedure, shortened: as §4
[29] = system: MCF7; test: Cytotoxicity against human MCF7 cells assessed as reduction in surviving fraction at 10.0 ug/ml after 48 hrs by SRB assay; assay type: functional, cell-based; procedure, shortened: as §4
[30] = system: HCT-116; test: Cytotoxicity against human HCT116 cells assessed as reduction in surviving fraction at 1 ug/ml after 48 hrs by SRB assay; assay type: functional, cell-based
Procedure, shortened: (§5)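 HCT116 cells seeded at 10⁴ per well and allowed to attach for 24 h; exposed to 0, 1, 2.5, 5 or 10 in triplicate for 48 h at 37 °C in 5% CO₂; fixed and stained with sulforhodamine B; bound dye recovered in Tris EDTA and read on an ELISA reader; surviving fraction plotted against concentration.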

[31] = system: HCT-116; test: Cytotoxicity against human HCT116 cells assessed as reduction in surviving fraction at 2.5 ug/ml after 48 hrs by SRB assay; assay type: functional, cell-based; procedure, shortened: as §5
[32] = system: HCT-116; test: Cytotoxicity against human HCT116 cells assessed as reduction in surviving fraction at 5.0 ug/ml after 48 hrs by SRB assay; assay type: functional, cell-based; procedure, shortened: as §5
[33] = system: HCT-116; test: Cytotoxicity against human HCT116 cells assessed as reduction in surviving fraction at 10.0 ug/ml after 48 hrs by SRB assay; assay type: functional, cell-based; procedure, shortened: as §5
[34] = system: Hepatovirus A; test: Antiviral activity against Hepatitis A virus infected african green monkey Vero cells at 10^-4 dilution of 5 mg/ml by plaque formation assay; assay type: functional
Procedure, shortened: (§6)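 Compound dilutions prepared from a 5 mg/mL DMSO stock, using the maximum non-toxic dilution for Vero cells over 3 days; 0.1 mL virus (10³) mixed with 0.1 mL compound for 1 h at room temperature; mixture inoculated onto washed Vero monolayers in 12-well plates and adsorbed at 37 °C; 2× MEM/agarose overlay applied; read-out % reduction in plaque count versus untreated virus control.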

[35] = system: Human alphaherpesvirus 1; test: Antiviral activity against HSV1 infected african green monkey Vero cells at 10^-4 dilution of 5 mg/ml by plaque formation assay; assay type: functional; procedure, shortened: as §6
[36] = system: Coxsackievirus B4; test: Antiviral activity against Coxsackievirus B4 infected african green monkey Vero cells at 10^-4 dilution of 5 mg/ml by plaque formation assay; assay type: functional, organism-based; procedure, shortened: as §6
[37] = system: Pseudomonas aeruginosa; test: Antibacterial activity against Pseudomonas aeruginosa NCIB 9016 at 1 mg/ml by agar disk diffusion assay; assay type: functional; conditions: Pseudomonas aeruginosa, NCIB 9016; read-out: DIZ
[38] = system: Pseudomonas aeruginosa; test: Antibacterial activity against Pseudomonas aeruginosa NCIB 9016 at 2.5 mg/ml by agar disk diffusion assay; assay type: functional; conditions: Pseudomonas aeruginosa, NCIB 9016; read-out: DIZ
[39] = system: Pseudomonas aeruginosa; test: Antibacterial activity against Pseudomonas aeruginosa NCIB 9016 at 5 mg/ml by agar disk diffusion assay; assay type: functional; conditions: Pseudomonas aeruginosa, NCIB 9016; read-out: DIZ
[40] = system: Bacillus subtilis; test: Antibacterial activity against Bacillus subtilis NCIB 3610 at 1 mg/ml by agar disk diffusion assay; assay type: functional; conditions: Bacillus subtilis, NCIB 3610; read-out: DIZ
[41] = system: Bacillus subtilis; test: Antibacterial activity against Bacillus subtilis NCIB 3610 at 2.5 mg/ml by agar disk diffusion assay; assay type: functional; conditions: Bacillus subtilis, NCIB 3610; read-out: DIZ

## N=C1C(=S)N(c2ccc(Br)cc2)C(=S)N1c1ccc(Br)cc1
[1]
  zone of inhibition at 5000 µg/mL: 32 mm
[2]
  zone of inhibition at 5000 µg/mL: 23 mm
[3]
  zone of inhibition at 1000 µg/mL: 18 mm
[4]
  zone of inhibition at 2500 µg/mL: 20 mm
[5]
  zone of inhibition at 5000 µg/mL: 20 mm
[6]
  zone of inhibition at 2500 µg/mL: 18 mm
[7]
  zone of inhibition at 1000 µg/mL: 15 mm
[8]
  MIC: 3.9 µg/mL (≈ 8.57 µM)
[9]
  MIC: 15.6 µg/mL (≈ 34.3 µM)
[10]
  MIC: 7.8 µg/mL (≈ 17.1 µM)
[11]
  MIC: 1.95 µg/mL (≈ 4.28 µM)
[12]
  MIC: 1.95 µg/mL (≈ 4.28 µM)
[13]
  MIC: 0.49 µg/mL (≈ 1.08 µM)
[14]
  inhibition at 100 µg/mL: 90%
[15]
  inhibition at 50 µg/mL: 70%
[16]
  inhibition at 25 µg/mL: 50%
[17]
  IC50: 1.28 µg/mL (≈ 2.81 µM)
[18]
  IC50: Not Active
[19]
  IC50: 3.09 µg/mL (≈ 6.79 µM)
[20]
  IC50: 8.93 µg/mL (≈ 19.6 µM)
[21]
  IC50: 4.56 µg/mL (≈ 10 µM)
[22]
  Activity: Active
[23]
  Activity: Active
[24]
  Activity: Active
[25]
  Activity: Active
[26]
  Activity: Active
[27]
  Activity: Active
[28]
  Activity: Active
[29]
  Activity: Active
[30]
  Activity: Active
[31]
  Activity: Active
[32]
  Activity: Active
[33]
  Activity: Active
[34]
  Activity: inactive
[35]
  Activity: 50%
[36]
  Activity: inactive
[37]
  zone of inhibition at 1000 µg/mL: 18 mm
[38]
  zone of inhibition at 2500 µg/mL: 19 mm
[39]
  zone of inhibition at 5000 µg/mL: 21 mm
[40]
  zone of inhibition at 1000 µg/mL: 21 mm
[41]
  zone of inhibition at 2500 µg/mL: 25 mm

## N=C1C(=S)N(c2ccc(I)cc2)C(=S)N1c1ccc(I)cc1
[1]
  zone of inhibition at 5000 µg/mL: 24 mm
[2]
  zone of inhibition at 5000 µg/mL: 21 mm
[3]
  zone of inhibition at 1000 µg/mL: 19 mm
[4]
  zone of inhibition at 2500 µg/mL: 20 mm
[5]
  zone of inhibition at 5000 µg/mL: 17 mm
[6]
  zone of inhibition at 2500 µg/mL: 15 mm
[7]
  zone of inhibition at 1000 µg/mL: 12 mm
[8]
  MIC: 3.9 µg/mL (≈ 7.1 µM)
[9]
  MIC: 15.6 µg/mL (≈ 28.4 µM)
[10]
  MIC: 7.8 µg/mL (≈ 14.2 µM)
[11]
  MIC: 1.95 µg/mL (≈ 3.55 µM)
[12]
  MIC: 1.95 µg/mL (≈ 3.55 µM)
[13]
  MIC: 0.49 µg/mL (≈ 0.892 µM)
[37]
  zone of inhibition at 1000 µg/mL: 15 mm
[38]
  zone of inhibition at 2500 µg/mL: 17 mm
[39]
  zone of inhibition at 5000 µg/mL: 20 mm
[40]
  zone of inhibition at 1000 µg/mL: 19 mm
[41]
  zone of inhibition at 2500 µg/mL: 21 mm
